# Laboratory results reported in ChEMBL document CHEMBL4321877, “Development of Novel N-hydroxypyridone Derivatives as Potential Anti-Ischemic Stroke Agents” (J Med Chem, 2020).
# Activity calls are given as the source filed them. The rule behind the calls is not given here.
# Legend:
# [1] = Solubility of the compound in […] incubated for 24 hrs by HPLC analysis; assay type: physicochemical
# [2] = system: SH-SY5Y; assay: (§1) Neuroprotective activity against oxygen-glucose deprivation-induced apoptosis in human SH-SY5Y cells assessed as viable cells at 4 uM preincubated for 2 hrs followed by OGD-challenge and measured after 24 hrs by Annexin V-FITC/propidium iodide staining-based flow cytometric method (reference value: 48.2%); assay type: functional; conditions: read-out: Activity
# [3] = system: SH-SY5Y; assay: as §1, with “early apoptotic” for “viable”, “17.1%)” for “48.2%)”; assay type: functional
# [4] = system: SH-SY5Y; assay: as §1, with “late apoptotic” for “viable”, “28.2%)” for “48.2%)”; assay type: functional
# [5] = system: SH-SY5Y; assay: as §1, with “necrotic” for “viable”, “6.46%)” for “48.2%)”; assay type: functional
# [6] = system: SH-SY5Y; assay: Neuroprotective activity against oxygen-glucose deprivation-induced morphological changes in human SH-SY5Y cells assessed as suppression of neurite disappearance […] and measured after 24 hrs by microscopic analysis; assay type: functional, cell-based
# [7] = system: SH-SY5Y; assay: Neuroprotective activity against oxygen-glucose deprivation-induced morphological changes in human SH-SY5Y cells assessed as suppression of cell shrinkage […] and measured after 24 hrs by microscopic analysis; assay type: functional, cell-based
# [8] = system: SH-SY5Y; assay: Neuroprotective activity against oxygen-glucose deprivation-induced morphological changes in human SH-SY5Y cells assessed as suppression of bright cell body appearance preincubated for 2 hrs followed by OGD-challenge and measured after 24 hrs by microscopic analysis; assay type: functional, cell-based
# Summary of the method: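 SH-SY5Y cells treated immediately before 2 h OGD (glucose/serum-free, hypoxia chamber, 37 °C), then reoxygenated; morphology (neurites, cell body, cell number) inspected by light microscopy 24 h after insult.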
# [9] = system: HT-22; assay: Neuroprotective activity against glutamate-induced cell death in mouse HT22 cells assessed as increase in cell viability up to 4 uM preincubated for 2 hrs followed by glutamate-challenge and measured after 24 hrs by MTT assay; assay type: functional, cell-based
# Summary of the method: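 HT22 mouse hippocampal cells (DMEM, 10% FBS) seeded 5×10^4 cells/ml and grown 12 h. Compound added for 2 h, then 10 mM L-glutamic acid hydrochloride for 24 h. Viability by MTT at 490 nm as % of control; mean ± SD, n = 3.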
# [10] = system: SH-SY5Y; assay: Neuroprotective activity against H2O2-induced cell death in human SH-SY5Y cells assessed as cell viability at 1 to 4 uM preincubated for 2 hrs followed by H2O2-challenge by MTT assay (reference value: 45.73%); assay type: functional
# [11] = system: Rattus norvegicus; assay: Neuroprotective activity in Sprague-Dawley rat model of middle cerebral artery occlusion-induced ischemia-reperfusion injury assessed as infarction volume at 1 mg/kg, iv by TTC staining based assay (reference value: 39%); assay type: functional
# Summary of the method: (§2)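 Male Sprague-Dawley rats under chloral hydrate (400 mg/kg, i.p.); nylon monofilament through the left internal carotid artery occluded the MCA origin for 2 h, then was withdrawn for reperfusion. Drug in 0.9% saline was injected via the tail vein immediately after reperfusion. After 24 h, 2 mm coronal sections were stained with 1% TTC at 37 °C for 15 min and fixed in 4% paraformaldehyde. Infarct % = (normal hemisphere − non-infarcted ischemic hemisphere)/normal hemisphere ×100. n=15-18, mean ± SEM.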
# [12] = system: Rattus norvegicus; assay: Neuroprotective activity in Sprague-Dawley rat model of middle cerebral artery occlusion-induced ischemia-reperfusion injury assessed as infarction volume at 0.3 mg/kg, iv by TTC staining based assay (reference value: 39%); assay type: functional; summary of the method: as §2
# [13] = system: Rattus norvegicus; assay: Neuroprotective activity in Sprague-Dawley rat model of middle cerebral artery occlusion-induced ischemia-reperfusion injury assessed as reduction in disease severity score at 1 mg/kg, iv measured 24 hrs post-reperfusion; assay type: functional, organism-based
# Summary of the method: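 Male Sprague-Dawley rats anesthetized with chloral hydrate (400 mg/kg i.p.); left MCA occluded by intraluminal nylon suture for 2 h, then withdrawn. Compound in 0.9% saline given by tail vein immediately after reperfusion; body temperature held at 37.0 ± 0.5 °C. mNSS scored 24 h later; n = 15–18, mean ± SEM.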
# [14] = molecular target: Voltage-gated inwardly rectifying potassium channel KCNH2 (Homo sapiens, UniProt Q12809); assay: Inhibition of human ERG stably expressed in CHO cells at -80 mV by automated Qpatch electrophysiological assay; assay type: cell-based
# [15] = system: SH-SY5Y; assay: Cytotoxicity against human SH-SY5Y cells assessed as reduction in cell viability measured after 24 hrs by MTT assay; assay type: cell-based
# Summary of the method: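 SH-SY5Y cells (1:1 MEM/F12, 10% FBS) seeded 3 × 10^4 cells/well, grown 24 h, then exposed without insult for 24 h to 1.56–100 µM or to 1 and 10 µM (DMSO stock diluted in medium). MTT read at 490 nm; viability as % of untreated control.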
# [16] = system: MRC5; assay: Cytotoxicity against human MRC5 cells assessed as reduction in cell viability measured after 72 hrs by CCK8 assay; assay type: cell-based; conditions: MRC5, 72 h
# Summary of the method: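 MRC-5 cells grown in MEM with 10% FBS, NEAA, 5% CO2 at 37 °C; seeded 7000 cells/well, treated at several concentrations for 72 h. Viability by CCK-8 absorbance at 450 nm, expressed as % of vehicle-treated cells; IC50 reported as mean ± SD.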
# [17] = system: Rattus norvegicus; assay: Neuroprotective activity in iv dosed Sprague-Dawley rat model of middle cerebral artery occlusion-induced ischemia-reperfusion injury assessed as concentration required to reduce infarction volume to < 26% by TTC staining based assay; assay type: functional; summary of the method: as §2
# [18] = Half life in mouse liver microsomes at 1 uM in presence of NADPH by LC-MS/MS analysis; assay type: ADME, Microsome
# [19] = system: SH-SY5Y; assay: Neuroprotective activity against oxygen-glucose deprivation-induced morphological changes in human SH-SY5Y cells assessed as increase in cell number added immediately before OGD-challenge and measured after 24 hrs by microscopic analysis
# [20] = system: Rattus norvegicus; assay: Neuroprotective activity in Sprague-Dawley rat model of middle cerebral artery occlusion-induced ischemia-reperfusion injury assessed as infarction volume at 3 mg/kg, iv by TTC staining based assay (reference value: 39%); assay type: functional; summary of the method: as §2
# Voltage-gated inwardly rectifying potassium channel KCNH2, sequence (Q12809 whole entry): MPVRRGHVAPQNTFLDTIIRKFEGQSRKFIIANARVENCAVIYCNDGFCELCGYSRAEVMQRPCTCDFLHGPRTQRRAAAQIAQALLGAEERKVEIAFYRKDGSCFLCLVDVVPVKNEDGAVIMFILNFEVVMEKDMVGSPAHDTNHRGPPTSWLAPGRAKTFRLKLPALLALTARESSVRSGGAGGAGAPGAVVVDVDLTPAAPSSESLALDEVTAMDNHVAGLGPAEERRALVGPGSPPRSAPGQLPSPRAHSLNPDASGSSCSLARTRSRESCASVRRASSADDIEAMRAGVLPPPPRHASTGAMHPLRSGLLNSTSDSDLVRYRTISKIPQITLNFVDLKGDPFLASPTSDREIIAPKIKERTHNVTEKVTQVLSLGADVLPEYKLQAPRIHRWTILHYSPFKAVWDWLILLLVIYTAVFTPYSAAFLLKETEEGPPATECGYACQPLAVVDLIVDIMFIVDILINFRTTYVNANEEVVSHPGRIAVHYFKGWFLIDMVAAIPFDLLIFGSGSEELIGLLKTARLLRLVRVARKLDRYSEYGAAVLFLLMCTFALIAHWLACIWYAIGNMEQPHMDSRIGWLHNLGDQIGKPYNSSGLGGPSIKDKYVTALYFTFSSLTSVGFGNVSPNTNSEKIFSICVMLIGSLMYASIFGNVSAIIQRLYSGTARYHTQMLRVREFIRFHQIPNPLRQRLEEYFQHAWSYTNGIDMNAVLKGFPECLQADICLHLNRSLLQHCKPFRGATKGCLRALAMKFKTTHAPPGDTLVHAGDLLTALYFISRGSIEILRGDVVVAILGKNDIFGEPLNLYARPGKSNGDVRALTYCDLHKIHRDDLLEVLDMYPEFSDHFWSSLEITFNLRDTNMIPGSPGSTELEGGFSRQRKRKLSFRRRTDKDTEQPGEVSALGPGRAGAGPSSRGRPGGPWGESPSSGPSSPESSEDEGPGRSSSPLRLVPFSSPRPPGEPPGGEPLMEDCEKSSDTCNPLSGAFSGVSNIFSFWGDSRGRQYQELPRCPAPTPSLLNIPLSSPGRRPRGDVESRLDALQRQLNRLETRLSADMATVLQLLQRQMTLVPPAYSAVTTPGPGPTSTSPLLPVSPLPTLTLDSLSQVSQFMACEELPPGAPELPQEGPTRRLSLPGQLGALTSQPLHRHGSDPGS
compound,measurement,setting,value
Cc1cc([C@@H]2C[C@@H]3CC[C@H]2C3)n(O)c(=O)c1.NCCO,solubility at 24 h,[1],10.9 mg/mL
same,viability at 4 µM,[2],69.8%
same,Activity,[3],9.36%
same,Activity,[4],16%
same,Activity,[5],4.87%
same,Activity,[6],Active
same,Activity,[7],Active
same,Activity,[8],Active
same,Activity,[9],Active
same,Activity,[10],<=80%
same,Activity,[11],23%
same,Activity,[12],25%
same,Activity,[13],Active
same,IC50,[14],> 40 µM
same,IC50,[15],> 100 µM
same,IC50,[16],23.6 µM
same,Activity,[17],0.3 mg/kg
same,half-life at 1 µM,[18],1.53 h
same,Activity,[19],Active
Cc1cc(C2CCCCC2)n(O)c(=O)c1.NCCO [CICLOPIROX OLAMINE],solubility,"[1]; buffer, 24 h",6.82 mg/mL
same,Activity,[10],<=80%
same,Activity,[20],26%
same,IC50,[14],> 40 µM
same,IC50,[15],> 100 µM
same,IC50,[16],23.5 µM
same,Activity,[17],3 mg/kg
same,half-life at 1 µM,[18],0.886 h
